First the molecules themselves.
B1: tRNA (parent)
chain: GUUCCGUUGGCGUAAUGGUAACGCGUCUCCCUCCUAAGGAGAAGACUGCGGGUUCGAGUCCCGUACGGAACG

This sample holds only a part of the variants without activity.

Variants of B1 are the subject of the data set. The data set is described as follows: yeast fitness relative to wild type (ratio to wild type); higher = fitter; tRNA-Arg(CCU), competitive growth, 37 C, YPD. In short, it runs like this:
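Changes in genotype frequencies gave Darwinian fitness relative to wild type. Frequencies were read by 100-nucleotide paired-end sequencing of gene amplicons before and after pooled Saccharomyces cerevisiae strains, carrying tRNA-Arg(CCU) gene variants at the native locus, were competed in YPD at 37°C for 24 hours in six replicates. A genotype was kept only with ≥ 100 starting reads, and estimates < 0.5 were set to 0.5.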
For the variant GUUCCGUUGGCGUAAUGGUAACGCGUAUCCCUCCUAAGGAGAACACUGCCGGUUCGAGUCCCGUACGGAACG [C27A G44C G50C], the yeast fitness worked out at 0.639.

Turning to GUUCCGUUGGCGUAAUGGUAACGCGUAACCCUCCUAAGGAGAAGACUGCGGGUUCGAGUCCCGUACGGAACG [C27A U28A], the yeast fitness worked out at 0.841.

As for GUUCCGUUGGCGUAAUGGUAACGCGUAUCCCUCGUAAGGGGAAGACUGCGGGUUCGAGUCCCGUACGGAACG [C27A C34G A40G], the yeast fitness was 0.666.

For GUUCCGUUGGCGUAAUGGUAACGCGUAUCCCUCCUAAGGAGAAGACUGCGGGUUCGCGUCCUGUACGGAACG [C27A A57C C62U], the yeast fitness worked out at 0.531.

Consider GUUCCGUUGGCGUAAUGGUAACGCGUAUCCCUCCUAAGGAGCAGACUGCGGGUUCGAGUCCCGUACGCAACG [C27A A42C G68C], for which the yeast fitness was not above 0.5.

For the variant GUUCCGUUGGCGUAAUGGUAACGCGUAUCCCUCAUAAGGAGAAGACUGCGGGUUCGAGUCCCGUACGGAACG [C27A C34A], the yeast fitness was 0.68.

In the case of GUUCCGUUGGCGUAAUGGUAACGCGUAUCCCUCCUAAGGAGAAGACUGCGGGUUCGACUCCCGGACGGAACG [C27A G58C U64G], the yeast fitness is not above 0.5.

Consider GUUCCGUUGGCGUAAUGGUAACGCGUAUCCCUCCUAAGGAGAAGAAUGCGGGUUCGAGUCCCAUACGGAACG [C27A C46A G63A], for which the yeast fitness is 0.714.

With GUUCCGUUGGCGUAAUGGUAACGCGUAUCACUCCUAAGGAGAAGCCUGCGGGUUCCAGUUCCGUACGUAACG [C27A C30A A45C G56C C60U G68U], the yeast fitness was not above 0.5.

With GUUCCGUUGGCGUAAUGGUAACGCGUAUCCCUCCUAAGGAGGACACUGCGGGUUCGAGUCCCGUAUGGAACG [C27A A42G G44C C66U], the yeast fitness is not above 0.5.

On to GUUCCGUUGGCGUAAUGGUAACGCGUAUCCCUCCUAAGGAGAAGACUGCGGGUUCGAGUUGCGUGCGGAACG [C27A C60U C61G A65G], for which the yeast fitness came to 0.598.

Consider GUUCCGUUGGCGUAAUGGUAACGCGUAUCCGUCCUAAGGAGCAGACUGCGGGUUCGAGUCGCGUACGGAACG [C27A C31G A42C C61G], for which the yeast fitness is not above 0.5.

Turning to GUUCCGUUGGCGUAAUGGUAACGCGUAUCCCUCCUAAGGAGAAGUCUGUGGGUUCGAGUCCCGUACCGAACG [C27A A45U C49U G67C], the yeast fitness was not above 0.5.

Consider GUUCCGUUGGCGUAAUGGUAACGCGUAUCCCUCCUAAGGAGAAGACUGCGGGUUUGAGUCCCGUAAGGAACG [C27A C55U C66A], for which the yeast fitness was not above 0.5.

GUUCCGUUGGCGUAAUGGUAACGCGUAUCCCUCCUAAGGAGAAGACUGCGGGUUCGACUCCCGUACGGCACG [C27A G58C A69C]: the yeast fitness turned out to be 0.719.

Regarding GUUCCGUUGGCGUAAUGGUAACGCGUAUCCCUCCUAAGGAGCAGAUUGCGGGUUCGAGUCCUGUACGGAACG [C27A A42C C46U C62U], the yeast fitness was found to be 0.563.

Regarding GUUCCGUUGGCGUAAUGGUAACGCGUAUCCCUCCUAAGAAGAAGACUGCGGGUUCGGGUCCCGUACGAAACG [C27A G39A A57G G68A], the yeast fitness was not above 0.5.

GUUCCGUUGGCGUAAUGGUAACGCGUAUCCCUCCUAAGGAGAAGGCUCCGGGUUCGAGUCCCGUACGGAACG [C27A A45G G48C]: the yeast fitness was not above 0.5.

With GUUCCGUUGGCGUAAUGGUAACGCGUAUCCCUCCUAAGGAGAAGACUGAGGGUUCCAGUCCCGUGCGGAACG [C27A C49A G56C A65G], the yeast fitness is not above 0.5.

In the case of GUUCCGUUGGCGUAAUGGUAACGCGUAACCCUCCUAAGGAAAAGACUACGGGUUCGAGUCCCGUACGGAACG [C27A U28A G41A G48A], the yeast fitness was 0.75.

As for GUUCCGUUGGCGUAAUGGUAACGCGUAUCCCUCCUAAGGAGAAGACUGCGGGUUCGAGUCCCGUACGGUACG [C27A A69U], the yeast fitness stood at 0.846.

Regarding GUUCCGUUGGCGUAAUGGUAACGCGUAUCACUCCUAAGGAGAAGACUGCGGGUUCGAGUCCCGUACGGAACG [C27A C30A], the yeast fitness worked out at 0.766.

For the variant GUUCCGUUGGCGUAAUGGUAACGCGUACCCCUCCUACGGAGAAGACUGCGGGUUCGAGUCCCGUACGGAACG [C27A U28C A37C], the yeast fitness was not above 0.5.

In the case of GUUCCGUUGGCGUAAUGGUAACGCGUAUCCCUCCUAAGGAGAAGACUGCGGGUUCGAGUCCCGUGUGGAACG [C27A A65G C66U], the yeast fitness amounted to 0.772.

As to GUUCCGUUGGCGUAAUGGUAACGCGUAUCCCUCCUAAGGAGAAGACUGCGGGUUCGAAUCCCGUAGGGAACG [C27A G58A C66G], the yeast fitness is 0.512.

Turning to GUUCCGUUGGCGUAAUGGUAACGCGUAUCCCUCCUAAGGAGAAGACUGCCGGUUCGAGUCCGGUAUGGAACG [C27A G50C C62G C66U], the yeast fitness is 0.606.

Regarding GUUCCGUUGGCGUAAUGGUAACGCGUAUCCCUCCUAAGGAGAAGACUGCGGGUUCGAGUCGCGUACAGAACG [C27A C61G G67A], the yeast fitness is not above 0.5.

Regarding GUUCCGUUGGCGUAAUGGUAACGCGUAUCCCUCCUAAGGAGAAGACUGCGGGUUCGAAUCCCGUACGGAACG [C27A G58A], the yeast fitness was 0.849.

Consider GUUCCGUUGGCGUAAUGGUAACGCGUAUCCCUCGUAAGGAGGAGACUGCAGGUUCGAGUCCCGUACGGAACG [C27A C34G A42G G50A], for which the yeast fitness was not above 0.5.

Turning to GUUCCGUUGGCGUAAUGGUAACGCGUAUCCCUCCUAAGGAGACGACUGCGGGUUCGAGUCCCGUAUGGAACG [C27A A43C C66U], the yeast fitness was determined as 0.709.

For GUUCCGUUGGCGUAAUGGUAACGCGUAUCCCUCCUAAGGAGAAGACUGCGGGUUCCAGUCCCGUACGGAACG [C27A G56C], the yeast fitness amounted to 0.627.

For GUUCCGUUGGCGUAAUGGUAACGCGUAUCCAUCCUAAGGAGAAGACUGCGGAUUCGACUCCAGUACGGAACG [C27A C31A G52A G58C C62A], the yeast fitness was not above 0.5.

For the variant GUUCCGUUGGCGUAAUGGUAACGCGUAUCCCUCCUAAGGACAAGACUGCGGGUUCGAGUCCCGUAUGGAACG [C27A G41C C66U], the yeast fitness stood at 0.689.

Regarding GUUCCGUUGGCGUAAUGGUAACGCGUAUCCCUCCUAAGGAGAAGACUGCGGGUUCGAGUCCCGUACGGAUCG [C27A A70U], the yeast fitness came out at 0.962.

GUUCCGUUGGCGUAAUGGUAACGCGUAUCCCUCCUAAGGAGAAGACUGCGGGUUCGAGUCCCGUACGGACCG [C27A A70C]: the yeast fitness was found to be 0.787.

Take GUUCCGUUGGCGUAAUGGUAACGCGUAUCCCUCCUAAGGAGAAGACUGCGGGUUCGAGUCCUGUACGGAACG [C27A C62U]: the yeast fitness is 0.815.

For GUUCCGUUGGCGUAAUGGUAACGCGUAUCCCUCCUAAGGAGAAGACUGCGGGUUCCAGUCCCGUACGGAUCG [C27A G56C A70U], the yeast fitness was not above 0.5.

GUUCCGUUGGCGUAAUGGUAACGCGUAUCCCUCCUAAGGAGAAGACUGCGGGUUCGAGUCACGUACGGAACG [C27A C61A]: the yeast fitness was found to be 0.67.

Values taken from the RNAGym collection of RNA variant scans (doi:10.1126/science.aae0568).
